Measurements: ChEMBL document CHEMBL5329183, “Naphthylthiazoles: a class of broad-spectrum antifungals” (RSC Med Chem, 2023)
Converted amounts (≈) assume the structure as drawn.

What was measured:
Clostridioides difficile = experiment: Antibacterial activity against Clostridium difficile ATCC BAA1870 assessed as inhibition of bacterial growth; assay type: functional
Escherichia coli [1] = experiment: Antibacterial activity against wild type Escherichia coli BW25113 assessed as inhibition of bacterial growth; assay type: functional
Staphylococcus aureus = experiment: Antibacterial activity against Methicillin-resistant Staphylococcus aureus USA300 assessed as inhibition of bacterial growth; assay type: functional
Escherichia coli [2] = experiment: Antibacterial activity against Escherichia coli JW55031 harboring tolC mutant assessed as inhibition of bacterial growth; assay type: functional
Candida albicans [3] = experiment: Antifungal activity against wild type Candida albicans SC5314 assessed as inhibition of fungal growth; assay type: functional
Lactobacillus gasseri = experiment: Antibacterial activity against Lactobacillus gasseri HM400 assessed as inhibition of bacterial growth; assay type: toxicity, organism-based
[4] = Antifungal activity against Cryptococcus gattii NR 43213 assessed as inhibition of fungal growth incubated for 48 hrs by broth microdilution method; assay type: functional, Cryptococcus gattii VGI
Method in brief: (§1)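 Broth microdilution per CLSI guidelines against clinical isolates, incubated at 35 °C for 24 h (Candida, Aspergillus) or 48 h (Cryptococcus). MIC was the lowest concentration giving 50% growth inhibition.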

Nakaseomyces glabratus [5] = experiment: Antifungal activity against Candida glabrata ATCC MYA2950 assessed as inhibition of fungal growth incubated for 24 hrs by broth microdilution method; assay type: functional
Method in brief: (§2)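 Clinical isolate; CLSI broth microdilution over a range of concentrations (media listed: RPMI 1640, MOPS, YPD). MIC taken as lowest concentration giving 50% growth inhibition after 24 h at 35 °C.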

Cryptococcus neoformans [6] = experiment: Antifungal activity against Cryptococcus neoformans NR 41300 assessed as inhibition of fungal growth incubated for 48 hrs by broth microdilution method; assay type: functional
Method in brief: (§3)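 Clinical isolate; CLSI broth microdilution over a range of concentrations (media listed: RPMI 1640, MOPS, YPD). MIC read as lowest concentration inhibiting growth by 50% after 48 h incubation at 35 °C.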

[7] = Antibacterial activity against Lactobacillus casei HM334 assessed as inhibition of bacterial growth; assay type: toxicity; conditions: lacticaseibacillus casei
Candida parapsilosis [8] = experiment: Antifungal activity against Candida parapsilosis CAB 502638 assessed as inhibition of fungal growth incubated for 24 hrs by broth microdilution method; assay type: functional; conditions: Lodderomyces parapsilosis; method in brief: as §1
Cryptococcus neoformans [9] = experiment: Antifungal activity against Cryptococcus neoformans NR 48773 assessed as inhibition of fungal growth incubated for 48 hrs by broth microdilution method; assay type: functional; method in brief: as §3
Cryptococcus neoformans [10] = experiment: Antifungal activity against Cryptococcus neoformans NR 48771 assessed as inhibition of fungal growth incubated for 48 hrs by broth microdilution method; assay type: functional; method in brief: as §3
Candida albicans [11] = experiment: Antifungal activity against Candida albicans ATCC 10231 assessed as inhibition of fungal growth incubated for 24 hrs by broth microdilution method; assay type: functional; method in brief: as §1
[Candida] auris [12] = Antifungal activity against Candida auris 381 assessed as inhibition of fungal growth incubated for 24 hrs by broth microdilution method; assay type: functional; conditions: Candidozyma auris; method in brief: as §2
Nakaseomyces glabratus [13] = experiment: Antifungal activity against Candida glabrata ATCC 66032 assessed as inhibition of fungal growth incubated for 24 hrs by broth microdilution method; assay type: functional; method in brief: as §2
Cryptococcus neoformans [14] = experiment: Antifungal activity against Cryptococcus neoformans NR 48767 assessed as inhibition of fungal growth incubated for 48 hrs by broth microdilution method; assay type: functional; method in brief: as §3
[15] = Antifungal activity against Cryptococcus gattii NR 43214 assessed as inhibition of fungal growth incubated for 48 hrs by broth microdilution method; assay type: functional, Cryptococcus gattii VGI; method in brief: as §1
[Candida] auris [16] = Antifungal activity against Candida auris 382 assessed as inhibition of fungal growth incubated for 24 hrs by broth microdilution method; assay type: functional; conditions: Candidozyma auris; method in brief: as §2
[17] = Antibacterial activity against Lactobacillus crispatus HM370 assessed as inhibition of bacterial growth; assay type: toxicity
Cryptococcus neoformans [18] = experiment: Antifungal activity against Cryptococcus neoformans NR 48770 assessed as inhibition of fungal growth incubated for 48 hrs by broth microdilution method; assay type: functional; method in brief: as §3
Candida albicans [19] = experiment: Antifungal activity against Candida albicans NR 29448 assessed as inhibition of fungal growth incubated for 24 hrs by broth microdilution method; assay type: functional; method in brief: as §2
Vero = experiment: Cytotoxicity against African green monkey Vero cells assessed as inhibition of cell viability at 16 ug/ml incubated for 2 hrs by MTS assay; assay type: toxicity, cell-based; conditions: chlorocebus sabaeus, dose 16 µg/ml
[20] = Antifungal activity against Cryptococcus gattii NR 43209 assessed as inhibition of fungal growth incubated for 48 hrs by broth microdilution method; assay type: functional, Cryptococcus gattii VGI; method in brief: as §1
Cryptococcus neoformans [21] = experiment: Antifungal activity against Cryptococcus neoformans NR 41299 assessed as inhibition of fungal growth incubated for 48 hrs by broth microdilution method; assay type: functional; method in brief: as §3
[Candida] auris [22] = Antifungal activity against Candida auris 383 assessed as inhibition of fungal growth incubated for 24 hrs by broth microdilution method; assay type: functional; conditions: Candidozyma auris; method in brief: as §2
[23] = Cytotoxicity against African green monkey Vero cells assessed as inhibition of cell viability incubated for 2 hrs by MTS assay; assay type: toxicity, cell-based; conditions: chlorocebus sabaeus
Method in brief: (§4)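 Vero cells were grown in MEM with 10% FBS, 1 mM sodium pyruvate and penicillin–streptomycin, then exposed to compounds for 2 h at 37 °C, 5% CO2, in triplicate. MTS was added for 3 h and OD490 read. Viability was expressed as % of DMSO-matched controls (mean ± SD).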

Cryptococcus neoformans [24] = experiment: Antifungal activity against Cryptococcus neoformans NR 41298 assessed as inhibition of fungal growth incubated for 48 hrs by broth microdilution method; assay type: functional; method in brief: as §3
Candida parapsilosis [25] = experiment: Antifungal activity against Candida parapsilosis ATCC 22019 assessed as inhibition of fungal growth incubated for 24 hrs by broth microdilution method; assay type: functional; conditions: Lodderomyces parapsilosis; method in brief: as §2
[26] = Antifungal activity against Cryptococcus gattii NR 43210 assessed as inhibition of fungal growth incubated for 48 hrs by broth microdilution method; assay type: functional, Cryptococcus gattii VGI; method in brief: as §1
Pichia kudriavzevii [27] = experiment: Antifungal activity against Candida krusei CAB 396420 assessed as inhibition of fungal growth incubated for 24 hrs by broth microdilution method; assay type: functional; method in brief: as §1
[28] = Antifungal activity against Cryptococcus gattii NR 43216 assessed as inhibition of fungal growth incubated for 48 hrs by broth microdilution method; assay type: functional, Cryptococcus gattii VGI; method in brief: as §1
Pichia kudriavzevii [29] = experiment: Antifungal activity against Candida krusei ATCC 34135 assessed as inhibition of fungal growth incubated for 24 hrs by broth microdilution method; assay type: functional; method in brief: as §1
[30] = Cytotoxicity against African green monkey Vero cells assessed as cell viability at 8 ug/ml incubated for 2 hrs by MTS assay; assay type: toxicity, cell-based; conditions: chlorocebus sabaeus, at 8 µg/mL, read-out: Activity; method in brief: as §4
[31] = Apparent permeability of the compound measured after 4 hrs by PAMPA assay; assay type: ADME
Method in brief: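 PAMPA: compound was placed in pH 6.5 donor buffer across a lipid-pretreated PVDF filter from pH 7.4 acceptor buffer, and incubated 4 h at ambient temperature. Donor and acceptor amounts at start and end were measured by UV absorbance to give apparent permeability.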

For `Cc1nc(-c2ccc3ccccc3c2)sc1-c1nnc(NCC(=N)N)o1`, the MIC (Clostridioides difficile) was 64 µg/mL (≈ 176 µM), the MIC (Escherichia coli [1]) was > 64 µg/mL and the MIC (Staphylococcus aureus) was > 64 µg/mL. The MIC (Escherichia coli [2]) was > 64 µg/mL and the MIC (Candida albicans [3]) was 32 µg/mL (≈ 87.8 µM).
For `Cc1nc(-c2ccc3ccccc3c2)sc1-c1nnc(N2CC[C@@H](N(C)C)C2)o1`, the MIC (Clostridioides difficile) was 16 µg/mL (≈ 39.5 µM), the MIC (Escherichia coli [1]) was > 64 µg/mL and the MIC (Staphylococcus aureus) was 4 µg/mL (≈ 9.86 µM). The MIC (Escherichia coli [2]) was 32 µg/mL (≈ 78.9 µM) and the MIC (Candida albicans [3]) was 32 µg/mL (≈ 78.9 µM).
In the case of `CCCNc1nnc(-c2sc(-c3ccc4ccccc4c3)nc2C)o1`, the MIC (Clostridioides difficile) was > 64 µg/mL, the MIC (Escherichia coli [1]) was > 64 µg/mL and the MIC (Staphylococcus aureus) was > 64 µg/mL. The MIC (Escherichia coli [2]) was > 64 µg/mL and the MIC (Candida albicans [3]) was > 64 µg/mL.
In the case of `C[C@@H]1[C@H](O)[C@@H](C)/C=C/C=C/C=C/C=C/C=C/C=C/C=C/[C@H](O[C@@H]2O[C@H](C)[C@@H](O)[C@H](N)[C@@H]2O)C[C@@H]2O[C@](O)(C[C@@H](O)C[C@@H](O)[C@H](O)CC[C@@H](O)C[C@@H](O)CC(=O)O[C@H]1C)C[C@H](O)[C@H]2C(=O)O` [AMPHOTERICIN B], the MIC (Lactobacillus gasseri) was > 128 µg/mL, the MIC [4] was 1 µg/mL (≈ 1.08 µM) and the MIC (Nakaseomyces glabratus [5]) was 1 µg/mL (≈ 1.08 µM). The MIC (Cryptococcus neoformans [6]) was 1 µg/mL (≈ 1.08 µM), the MIC [7] was > 128 µg/mL and the MIC (Candida parapsilosis [8]) was 0.5 µg/mL (≈ 0.541 µM). The MIC (Cryptococcus neoformans [9]) was 1 µg/mL (≈ 1.08 µM), the MIC (Cryptococcus neoformans [10]) was 1 µg/mL (≈ 1.08 µM) and the MIC (Candida albicans [11]) was 1 µg/mL (≈ 1.08 µM). For the same molecule, the MIC ([Candida] auris [12]) was 0.5 µg/mL (≈ 0.541 µM), the MIC (Nakaseomyces glabratus [13]) was 2 µg/mL (≈ 2.16 µM) and the MIC (Cryptococcus neoformans [14]) was 1 µg/mL (≈ 1.08 µM). The MIC [15] was 1 µg/mL (≈ 1.08 µM), the MIC ([Candida] auris [16]) was 1 µg/mL (≈ 1.08 µM) and the MIC [17] was > 128 µg/mL. The MIC (Cryptococcus neoformans [18]) was 1 µg/mL (≈ 1.08 µM), the MIC (Candida albicans [19]) was 1 µg/mL (≈ 1.08 µM) and the Activity (Vero) was “Toxic”. It also gave an MIC [20] of 1 µg/mL (≈ 1.08 µM), an MIC (Cryptococcus neoformans [21]) of 1 µg/mL (≈ 1.08 µM) and an MIC ([Candida] auris [22]) of 1 µg/mL (≈ 1.08 µM). The CC50 at 2 h [23] was ~8 µg/mL (≈ 8.66 µM), the MIC (Cryptococcus neoformans [24]) was 1 µg/mL (≈ 1.08 µM) and the MIC (Candida parapsilosis [25]) was 0.5 µg/mL (≈ 0.541 µM). For the same molecule, the MIC [26] was 1 µg/mL (≈ 1.08 µM), the MIC (Pichia kudriavzevii [27]) was 2 µg/mL (≈ 2.16 µM) and the MIC [28] was 1 µg/mL (≈ 1.08 µM). It also gave an MIC (Candida albicans [3]) of 1 µg/mL (≈ 1.08 µM), an MIC (Pichia kudriavzevii [29]) of 2 µg/mL (≈ 2.16 µM) and a viability at 2 h, 8 ug/ml [30] of 58%.
In the case of `Cc1nc(-c2ccc3ccccc3c2)sc1-c1nnc(N2CCCCC2CN)o1` (configuration not stated), the MIC (Clostridioides difficile) was 32 µg/mL (≈ 78.9 µM), the MIC (Escherichia coli [1]) was > 64 µg/mL and the MIC (Staphylococcus aureus) was > 64 µg/mL. For the same molecule, the MIC (Escherichia coli [2]) was > 64 µg/mL and the MIC (Candida albicans [3]) was > 64 µg/mL.
For `Cc1nc(-c2ccc3ccccc3c2)sc1-c1nnc(N[C@H]2CC[C@H](N)CC2)o1`, the MIC (Clostridioides difficile) was 64 µg/mL (≈ 158 µM), the MIC (Escherichia coli [1]) was > 64 µg/mL and the MIC (Staphylococcus aureus) was 64 µg/mL (≈ 158 µM). The MIC (Escherichia coli [2]) was > 64 µg/mL and the MIC (Candida albicans [3]) was 64 µg/mL (≈ 158 µM).
With `Cc1nc(-c2ccc3ccccc3c2)sc1-c1nnc(NCCN)o1` the MIC (Clostridioides difficile) was 64 µg/mL (≈ 182 µM), the MIC (Escherichia coli [1]) was > 64 µg/mL and the MIC (Staphylococcus aureus) was 32 µg/mL (≈ 91.1 µM). For the same molecule, the MIC (Escherichia coli [2]) was 64 µg/mL (≈ 182 µM) and the MIC (Candida albicans [3]) was 32 µg/mL (≈ 91.1 µM).
For `Cc1nc(-c2ccc3ccccc3c2)sc1-c1nnc(N2CC[C@H](N(C)C)C2)o1`, the MIC (Clostridioides difficile) was > 64 µg/mL, the MIC (Escherichia coli [1]) was > 64 µg/mL and the MIC (Staphylococcus aureus) was > 64 µg/mL. The MIC (Escherichia coli [2]) was > 64 µg/mL and the MIC (Candida albicans [3]) was 8 µg/mL (≈ 19.7 µM).
`CC(C(=O)O)c1cccc(C(=O)c2ccccc2)c1` (configuration not stated) [KETOPROFEN] showed a Papp at 4 h [31] of 10.2 ×10⁻⁶ cm/s.
In the case of `CC(C)NCC(O)COc1cccc2ccccc12` (configuration not stated) [PROPRANOLOL], the Papp at 4 h [31] was 76.6 ×10⁻⁶ cm/s.
